Measurements: PubChem BioAssay
Activity calls are given as the source filed them.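 Rule for the calls, unless noted: active = a full or partial loss of lipid-probe fluorescence in the fish gall bladder, intestine or both, judged by eye; inactive = no fluorescence loss, or compound toxic to the fish.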

Tests used:
[1] = inhibitors of TNFa-induced NFkB p65 translocation, primary screen, imaging, HUVEC, MLSMR starter and 10KST1 sets (AID 438;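 active = inhibition above 20% together with a positive visual image hit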;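 note: compound added about 3h40 before a 20 min TNFalpha stimulation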;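 for inhibition: signal is the nuclear over cytoplasmic p65 intensity ratio per well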); conditions: HUVEC TNFa-induced p65 nuclear translocation; cell count: measured here: nuclei count (cytotoxicity indicator), at 2.08 µM; inhibition: at 2 µM, stronger effect = higher value, 0% TNFa-plus-vehicle, 100% no-TNFa wells
[2] = inhibitors of E-selectin induction by TNFa, primary screen, imaging, HUVEC, immunofluorescence, MLSMR starter and 10KST1 sets (AID 487;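 active = visually confirmed hit in the image check and inhibition above 20%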;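 for inhibition: signal is fraction of cell area covered by stained E-selectin grains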;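 for nuclei count: 100% = median nuclei count of all wells on the same plate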); conditions: HUVEC TNFalpha-induced E-selectin immunofluorescence imaging, at 2 µM; inhibition: stronger effect = higher value; nuclei count: measured here: cell number, toxicity
[3] = DUSP6 inhibitors restoring Erk phosphorylation by chemical complementation, primary imaging in DUSP6-transfected HeLa (AID 609;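 active = compounds giving at least 50% inhibition in the cell-based MKP-3 phosphatase rescue imaging test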;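 for inhibition: phospho-Erk level distribution per well compared with pooled transfected vehicle control wells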); conditions: HeLa MKP-3 transfected, phospho-Erk imaging KS statistic, at 10 µM, cells stimulated with TPA for 15 min
[4] = biological target: Dual specificity protein phosphatase 6 (Homo sapiens) (UniProt Q16828); experiment: as above; conditions: HeLa MKP-3 transfected, phospho-Erk imaging KS statistic; at 10 µM; stronger effect = higher value; cells stimulated with TPA for 15 min
[5] = biological target: Voltage-gated potassium channel subunit beta-2 (Rattus norvegicus) (UniProt P62483); experiment: KvBeta enzyme negative modulators, primary screen, biochemical, NADPH fluorescence (AID 622;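 active = fluorescence slope higher than the sample average by over 3 SD, cut at about -0.22 in these data, passing the limit was not always enough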;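 note: slope of raw intensity against log time taken from 70 to 1610 s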); conditions: recombinant KvBeta, 4-cyanobenzaldehyde reduction, at 10 µM, stronger effect = higher value
[6] = biological target: Voltage-gated potassium channel subunit beta-2 (Rattus norvegicus) (UniProt P62483); experiment: KvBeta positive modulators, primary screen, biochemical, NADPH fluorescence (AID 623;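 active = NADPH fluorescence slope more negative than the mean of all samples by about 3 SD, 99.7% confidence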;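 note: fluorescence intensity change per second fitted from 20 to 320 s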); conditions: Recombinant KvBeta, NADPH fluorescence decrease slope, 10 min; at 10 µM; stronger effect = lower value
[7] = biological target: Muscarinic acetylcholine receptor M4 (Homo sapiens) (UniProt P08173); experiment: compounds altering M4/GIRK thallium flux, either direction, primary screen, M4 allosteric agonist project, cell-based, HEK293 M4/GIRK, BTC-AM (AID 625;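 active = fluorescence slope after compound addition differing from the mean of all tested samples at 99.7% confidence, mostly higher but some lower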;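 note: thallium influx through GIRK channels coupled to M4 in HEK293 cells with BTC-AM dye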); conditions: at 10 µM, actives lie on both sides
Procedure, shortened: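 Material – HEK293 cells with M4 receptor and GIRK channels · Buffer or medium – pH 7.3 thallium assay buffer · Doses – one dose, 10 µM final · Timing – cells overnight at 37 °C, BTC-AM loading 1 h, reads 2 min total · Measured by – kinetic fluorescence with BTC-AM dye · Controls – carbachol and DMSO controls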

[8] = inhibitors of larval lipid processing in zebrafish, primary screen, whole organism, PED6 fluorescence, gall bladder and intestine (AID 686); conditions: Zebrafish larvae PED6 lipid processing, fluorescence scoring; screened at 20 µM (by protocol);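 note: larvae 5 to 7 days old with five fish per well; signal comes from phospholipase A2 cleavage of quenched PED6 carried via bile; overnight exposure to compound and PED6 before scoring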
Procedure, shortened: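 system = live zebrafish larvae aged 5-7 days, whole organism | probe or stimulus = ingested quenched lipid PED6 at 100 nM | doses = 20 µM single dose | timing = overnight exposure | detection = fluorescence microscopy with visual scoring of gall bladder and intestine | read-out = visual per-well fluorescence inhibition score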

[9] = inhibitors of Chlamydomonas gravitaxis, primary screen, whole organism, Chlamydomonas reinhardtii, WT vs cilia-less mutant, absorbance, 96-well (AID 463189;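 active = inhibition at or above 50% relative to wild type and mutant plate controls; inactive = inhibition below 50%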;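 note: 0% = wild type cc124 cells in DMSO and 100% = ciliumless bld1 mutant cells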); conditions: OD600 absorbance, 2 days, at 10 µM, stronger effect = higher value
[10] = measured here: cell density z-score
[11] = measured here: nuclear c-Myc green intensity z-score
[12] = measured here: nuclear pErk red intensity z-score, stronger effect = higher value

Chain of Dual specificity protein phosphatase 6 (Homo sapiens) (Q16828 whole entry, looked up): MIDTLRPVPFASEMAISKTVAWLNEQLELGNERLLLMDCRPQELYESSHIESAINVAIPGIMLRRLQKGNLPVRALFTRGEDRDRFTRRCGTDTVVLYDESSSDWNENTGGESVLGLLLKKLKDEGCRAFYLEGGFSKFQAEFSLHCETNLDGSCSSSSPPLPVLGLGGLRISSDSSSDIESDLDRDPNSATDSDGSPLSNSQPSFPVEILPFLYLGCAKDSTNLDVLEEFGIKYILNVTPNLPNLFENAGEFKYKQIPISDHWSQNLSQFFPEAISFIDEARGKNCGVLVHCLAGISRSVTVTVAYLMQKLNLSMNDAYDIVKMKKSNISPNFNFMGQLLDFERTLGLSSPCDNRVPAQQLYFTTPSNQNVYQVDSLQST
Chain of Muscarinic acetylcholine receptor M4 (Homo sapiens) (P08173 whole entry, looked up): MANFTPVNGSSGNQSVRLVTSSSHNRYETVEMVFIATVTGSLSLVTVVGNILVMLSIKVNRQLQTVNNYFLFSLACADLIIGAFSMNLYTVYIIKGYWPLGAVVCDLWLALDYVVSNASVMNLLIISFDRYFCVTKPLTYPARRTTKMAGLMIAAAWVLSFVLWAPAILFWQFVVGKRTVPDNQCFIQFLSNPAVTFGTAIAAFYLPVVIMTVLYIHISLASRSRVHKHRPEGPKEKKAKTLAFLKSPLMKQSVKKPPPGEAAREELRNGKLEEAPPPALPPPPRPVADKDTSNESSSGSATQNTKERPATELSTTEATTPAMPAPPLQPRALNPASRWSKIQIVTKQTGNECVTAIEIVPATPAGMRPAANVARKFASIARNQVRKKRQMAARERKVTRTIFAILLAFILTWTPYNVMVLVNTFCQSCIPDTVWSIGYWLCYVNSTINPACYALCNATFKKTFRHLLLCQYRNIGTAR
Chain of Voltage-gated potassium channel subunit beta-2 (Rattus norvegicus) (P62483 whole entry, looked up): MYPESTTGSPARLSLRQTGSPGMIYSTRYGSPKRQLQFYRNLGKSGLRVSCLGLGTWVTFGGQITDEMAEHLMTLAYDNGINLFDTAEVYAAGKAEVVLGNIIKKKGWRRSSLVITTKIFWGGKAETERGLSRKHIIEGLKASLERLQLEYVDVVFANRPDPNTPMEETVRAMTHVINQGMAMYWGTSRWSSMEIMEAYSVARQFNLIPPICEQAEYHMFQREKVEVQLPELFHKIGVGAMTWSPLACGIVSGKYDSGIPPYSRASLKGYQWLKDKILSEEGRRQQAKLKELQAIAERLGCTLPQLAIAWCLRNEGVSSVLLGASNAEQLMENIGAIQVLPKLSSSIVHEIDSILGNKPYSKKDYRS

Structure (SMILES) | cell count [1] | inhibition [1] | inhibition [2] | nuclei count [2] [%] | z-score [3, 10] | z-score [3, 11] | z-score [3, 12] | inhibition [4] | fluorescence slope [5] | NADPH fluorescence slope [6] | fluorescence slope [7] | outcome [8] | inhibition [9]
CC1(C)Cc2c(c(-c3ccccc3Cl)[nH]c(=O)c2C#N)CO1 | 591 | 5.7% (inactive) | -106% (inactive) | 134 | 0.999 | -0.743 | 0.0604 | 11.9% (inactive) | -0.384 (inactive) | -2.7e-05 (inactive) | 0.00508 (inactive) | inactive | 20.5% (inactive)
N#C/C(C(=O)N1CCCCC1)=C1\Nc2ccccc2S1 | 649 | 6.4% (inactive) | -0.9% (inactive) | 117 | -0.0253 | -0.323 | -0.359 | 1.63% (inactive) | -0.457 (inactive) | -6.2e-05 (inactive) | 0.00412 (inactive) | inactive | 15.7% (inactive)
CC1(C)Cc2c(C#N)c(N3CCN(C(=O)c4ccccc4)CC3)nc(-c3ccco3)c2CS1 | 640 | -9% (inactive) | -74.3% (inactive) | 156 | 0.833 | 0.824 | -0.638 | 19.1% (inactive) | -0.401 (inactive) | -2.5e-05 (inactive) | 0.0059 (inactive) | inactive | 7.79% (inactive)
CCOC(=O)c1[nH]c2ccc(C)cc2c1N=CN(CC)CC | 681 | -16.8% (inactive) | -97.9% (inactive) | 174 | -1.2 | 1.5 | 0.686 | 3.97% (inactive) | -0.474 (inactive) | -7.5e-05 (inactive) | 0.00485 (inactive) | inactive | -5% (inactive)
CCCCOC(=O)CSC1=C(C#N)C(c2ccc3c(c2)OCO3)CC(=O)N1 (centres undefined) | 650 | -12.5% (inactive) | -163% (inactive) | 155 | 1.99 | 0.113 | -0.175 | 8.31% (inactive) | -0.5 (inactive) | -8.3e-05 (inactive) | 0.00598 (inactive) | inactive | 4.75% (inactive)
CCOC(=O)NC(Nc1sc2c(c1C(=O)OC)CCN(C)C2)(C(F)(F)F)C(F)(F)F | 614 | 3.1% (inactive) | -20.8% (inactive) | 89.6 | 0.751 | -0.407 | -0.601 | 16.5% (inactive) | -0.501 (inactive) | -3.3e-05 (inactive) | 0.00619 (inactive) | inactive | 36.6% (inactive)
CC(O)(C#CCN1CCOCC1)c1ccccc1 (centres undefined) | 634 | 1.5% (inactive) | -34.4% (inactive) | 149 | 0.104 | 0.285 | 0.53 | -5.81% (inactive) | -0.455 (inactive) | -5.1e-05 (inactive) | 0.00484 (inactive) | inactive | 17.4% (inactive)
O=C(c1ccccc1)c1cc(-c2ccccc2)on1 | 589 | -3.4% (inactive) | -39.7% (inactive) | 118 | -0.313 | -0.603 | 0.519 | -13.3% (inactive) | -0.41 (inactive) | -7.5e-05 (inactive) | 0.00548 (inactive) | inactive | -6.04% (inactive)
CCOC(=O)N1CCN(c2ncnc3c2cnn3-c2ccc(OC)cc2)CC1 | 638 | -4.6% (inactive) | -140% (inactive) | 149 | 0.712 | -0.105 | 0.21 | 13.4% (inactive) | -0.379 (inactive) | -4.6e-05 (inactive) | 0.00565 (inactive) | inactive | 0.263% (inactive)
CC(C)OC(=O)CCNc1n[nH]c(=O)[nH]c1=O | 635 | -4.3% (inactive) | -4.4% (inactive) | 119 | 0.648 | 0.239 | 0.621 | -4.27% (inactive) | -0.499 (inactive) | -0.000105 (inactive) | 0.00594 (inactive) | inactive | -8.46% (inactive)
Cc1nnc(N2CCCCC2)c2ccccc12 | 511 | -5.6% (inactive) | 59.4% (inactive) | 87 | -2.8 | 0.768 | 0.176 | 18.4% (inactive) | -0.507 (inactive) | -9.4e-06 (inactive) | 0.0054 (inactive) | inactive | 47.9% (inactive)
COC(=O)CC(=O)Cc1nc(N)nc(Nc2ccc(C)c(C)c2)n1 | 628 | 1.8% (inactive) | -16.8% (inactive) | 133 | 0.15 | 0.484 | 0.858 | -0.233% (inactive) | -0.442 (inactive) | -3e-05 (inactive) | 0.00526 (inactive) | inactive | 1.81% (inactive)
Cc1ccc(N2CC(C(=O)Nc3ccc(N(C)C)cc3)CC2=O)cc1C (centres undefined) | 477 | -7.1% (inactive) | -76.8% (inactive) | 107 | -1.37 | 0.307 | 1.15 | -1.98% (inactive) | -0.411 (inactive) | -9.5e-07 (inactive) | 0.00461 (inactive) | inactive | -1.65% (inactive)
